Experiments:
[1] = Embryotoxicity in fertilized chicken embryo at 2.5 nmol/egg; assay type: toxicity, Gallus gallus
Gallus gallus = species on record: Gallus gallus; test: Antiangiogenesis activity against fertilized chicken egg chorioallantoic membrane assessed as inhibition of neovascularization at 2.5 nmol/egg by CAM vessel development assay relative to control; assay type: functional, tissue-based
Method in brief: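 Fertilized chicken eggs incubated at 37 °C, 80–90% relative humidity. Day 3: window opened after removing 2 ml albumin. Day 5: sample loaded on a quarter-size coverslip placed on the CAM of each embryo, 2.5 nmol/egg. Scored as positive eggs out of 10 tested, graded inhibition effect, and % inhibition of vessel development relative to control.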

Row | Compound | Activity [1] | inhibition (Gallus gallus) [%]
1 | C[C@H]1[C@@H](CCCOC(=O)CCCC[C@H](C)O[C@@H]2O[C@@H](C)[C@H](O)C[C@H]2O)O[C@@H]2O[C@@]3(C)CC[C@H]4[C@H](C)CC[C@@H]1[C@@]24OO3 | Toxic | 60
2 | C[C@H]1[C@@H](CCOC(=O)CCCC[C@H](C)O[C@@H]2O[C@@H](C)[C@H](OC(=O)c3ccccc3)C[C@H]2OC(=O)c2ccccc2)O[C@@H]2O[C@@]3(C)CC[C@H]4[C@H](C)CC[C@@H]1[C@@]24OO3 | Toxic | 60
3 | C[C@H]1[C@@H](OC(=O)CCCC[C@H](C)O[C@@H]2O[C@@H](C)[C@H](OC(=O)c3ccccc3)C[C@H]2OC(=O)c2ccccc2)O[C@@H]2O[C@@]3(C)CC[C@H]4[C@H](C)CC[C@@H]1[C@@]24OO3 | Toxic | 10
4 | C[C@H]1[C@@H](CCCOC(=O)CCCC[C@H](C)O[C@@H]2O[C@@H](C)[C@H](OC(=O)c3ccccc3)C[C@H]2OC(=O)c2ccccc2)O[C@@H]2O[C@@]3(C)CC[C@H]4[C@H](C)CC[C@@H]1[C@@]24OO3 | Non-toxic | 80
5 | C[C@H](CCCCC(=O)O)O[C@@H]1O[C@@H](C)[C@H](O)C[C@H]1O [DAUMONE] | Non-toxic | 70
6 | C[C@H]1[C@@H](CC(=O)OCCCCC[C@@H](C)O[C@@H]2O[C@@H](C)[C@H](O)C[C@H]2O)O[C@@H]2O[C@@]3(C)CC[C@H]4[C@H](C)CC[C@@H]1[C@@]24OO3 | Non-toxic | 100
7 | O=C1CC[C@H](N2C(=O)c3ccccc3C2=O)C(=O)N1 | Toxic | 40
8 | C[C@@H]1CC[C@H]2[C@@H](C)C(=O)O[C@@H]3O[C@@]4(C)CC[C@@H]1[C@]32OO4 [ARTEMISININ] | Non-toxic | 30
9 | C[C@H]1[C@@H](CC(=O)OCCCCC[C@@H](C)O[C@@H]2O[C@@H](C)[C@H](OCc3ccccc3)C[C@H]2OCc2ccccc2)O[C@@H]2O[C@@]3(C)CC[C@H]4[C@H](C)CC[C@@H]1[C@@]24OO3 | Toxic | 50
10 | C=CCCCC[C@@H](C)O[C@@H]1O[C@@H](C)[C@H](O)C[C@H]1OC(=O)C[C@H]1O[C@@H]2O[C@@]3(C)CC[C@H]4[C@H](C)CC[C@@H]([C@H]1C)[C@@]24OO3 | 50% | 50
11 | C[C@H]1[C@@H](CC(=O)O[C@@H]2C[C@@H](O)[C@H](C)O[C@H]2O[C@H](C)CCCCCO)O[C@@H]2O[C@@]3(C)CC[C@H]4[C@H](C)CC[C@@H]1[C@@]24OO3 | Non-toxic | 50
12 | C[C@H]1[C@@H](CCOC(=O)CCCC[C@H](C)O[C@@H]2O[C@@H](C)[C@H](O)C[C@H]2O)O[C@@H]2O[C@@]3(C)CC[C@H]4[C@H](C)CC[C@@H]1[C@@]24OO3 | Toxic | 60
13 | CO[C@@H]1[C@H](OC(=O)/C=C/C=C/C=C/C=C/C(=O)O)CC[C@]2(CO2)[C@H]1[C@@]1(C)O[C@@H]1CC=C(C)C [FUMAGILLIN] | Toxic | 40
14 | C=CCCCC[C@@H](C)O[C@@H]1O[C@@H](C)[C@H](OC(=O)C[C@H]2O[C@@H]3O[C@@]4(C)CC[C@H]5[C@H](C)CC[C@@H]([C@H]2C)[C@@]35OO4)C[C@H]1O | Toxic | 70
15 | C[C@H]1[C@@H](OC(=O)CCCC[C@H](C)O[C@@H]2O[C@@H](C)[C@H](O)C[C@H]2O)O[C@@H]2O[C@@]3(C)CC[C@H]4[C@H](C)CC[C@@H]1[C@@]24OO3 | Toxic | 50

Reference: ChEMBL document CHEMBL1800053, “Concise synthesis and antiangiogenic activity of artemisinin-glycolipid hybrids on chorioallantoic membranes” (Bioorg Med Chem Lett, 2010)
